Results on six compounds are retold here after ChEMBL document CHEMBL5108090, “Structure-activity relationship study of PROTACs against hematopoietic prostaglandin D2 synthase” (RSC Med Chem, 2022).

Activity calls are given as the source filed them. The calls are words filed in the database; no cut-off is given here.

The target of test [1] is T1, Protein cereblon/Hematopoietic prostaglandin D synthase (Homo sapiens, UniProt O60760+Q96SW2). Put plainly: PROTAC activity at CRBN/H-PGDS in human KU812 cells assessed as reduction in A23187-stimulated PGD2 levels at 10 nM preincubated for 24 hrs followed by A23187 stimulation for 30 mins by ELISA analysis relative to control. Type of test: cell-based. To be noted: KU812 cell line, time 24.5 hrs. An outline of the steps: (§1)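 KU812 cells (human CML; RPMI-1640, 10% FBS, penicillin–streptomycin) were treated with compound for 24 h. They were then stimulated with 5 μM calcium ionophore A23187 for 30 min. PGD2 in the culture medium was quantified by PGD2-MOX ELISA per the kit instructions.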
Target sequence in this assay (O60760 whole entry, looked up): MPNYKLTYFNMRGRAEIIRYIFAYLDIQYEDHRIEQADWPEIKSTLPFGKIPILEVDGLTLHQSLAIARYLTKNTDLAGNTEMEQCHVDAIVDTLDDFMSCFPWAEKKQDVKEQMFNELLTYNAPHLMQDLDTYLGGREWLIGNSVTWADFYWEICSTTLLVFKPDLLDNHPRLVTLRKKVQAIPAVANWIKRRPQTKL
Target sequence in this assay (Q96SW2 whole entry, looked up): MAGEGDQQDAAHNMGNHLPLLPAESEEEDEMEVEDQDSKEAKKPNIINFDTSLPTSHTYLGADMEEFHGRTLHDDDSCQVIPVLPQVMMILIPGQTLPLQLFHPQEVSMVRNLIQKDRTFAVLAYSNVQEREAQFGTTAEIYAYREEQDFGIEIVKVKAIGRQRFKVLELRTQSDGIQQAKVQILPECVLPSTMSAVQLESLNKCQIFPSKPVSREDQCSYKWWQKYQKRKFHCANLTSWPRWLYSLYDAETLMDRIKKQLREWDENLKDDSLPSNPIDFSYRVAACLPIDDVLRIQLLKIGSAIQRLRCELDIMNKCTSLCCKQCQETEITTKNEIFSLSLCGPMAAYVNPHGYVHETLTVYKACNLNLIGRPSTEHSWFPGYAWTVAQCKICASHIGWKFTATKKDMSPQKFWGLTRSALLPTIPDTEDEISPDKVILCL

Test [2] addresses T1, Protein cereblon/Hematopoietic prostaglandin D synthase. Nature of the test: PROTAC activity at CRBN/H-PGDS in human KU812 cells assessed as reduction in H-PGDS levels incubated for 24 hrs by Western blotting analysis. Type of test: cell-based, KU812 cell line. An outline of the steps: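 KU812 cells were incubated with a compound concentration series for 24 h. SDS lysates (equal protein) were blotted for H-PGDS and β-actin with ECL quantification. The H-PGDS/actin ratio was set relative to DMSO (100%); mean ± SEM, n = 3. DC50 came from a linear fit through the three points spanning 50% protein level.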
Target sequence in this assay (O60760 whole entry): as the sequence (O60760 whole entry, looked up) above
Target sequence in this assay (Q96SW2 whole entry): as the sequence (Q96SW2 whole entry, looked up) above

Test [3] concerns the target T2, Hematopoietic prostaglandin D synthase (Homo sapiens, UniProt O60760). Nature of the test: Binding affinity to recombinant human H-PGDS incubated for 1 hrs by competitive fluorescence polarization assay. An outline of the steps: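 Competitive FP assay using a commercial kit. Recombinant human H-PGDS, glutathione and fluorescent probe in assay buffer. Compounds were added from DMSO stocks at final 2.50 μM to 2.44 nM (11 points), in triplicate, for 1 h at room temperature. Read at ex 470/em 530 nm in mP. IC50 is the concentration giving a 50% mP reduction, from a semi-log plot.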

Test [4] addresses T2, Hematopoietic prostaglandin D synthase. Put plainly: Inhibition of H-PGDS in human KU812 cells assessed as reduction in A23187-stimulated PGD2 levels at 10 nM preincubated for 24 hrs followed by A23187 stimulation for 30 mins by ELISA analysis. Type of test: cell-based. The following applies: KU812 cell line, time 24.5 hrs. An outline of the steps: as §1
The target in test [5] is T1, Protein cereblon/Hematopoietic prostaglandin D synthase. Nature of the test: PROTAC activity at CRBN/H-PGDS in human KU812 cells assessed as reduction in H-PGDS levels at 1 nM incubated for 6 hrs by Western blotting analysis. The following applies: KU812 cell line. Type of test: cell-based. An outline of the steps:
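KU812 cells were exposed to compound for 6 h, with MG132 or MLN7243 co-treatment or ligand competition in some arms. Lysates in SDS buffer were boiled and equal protein by BCA was run on SDS-PAGE. Blots used anti-H-PGDS and anti-β-actin with ECL detection. H-PGDS/β-actin was normalized to the DMSO control (100%); mean ± SEM, n = 3.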
Target sequence in this assay (O60760 whole entry, looked up): as the sequence (O60760 whole entry, looked up) above
Target sequence in this assay (Q96SW2 whole entry, looked up): as the sequence (Q96SW2 whole entry, looked up) above

T2 sequence (O60760 whole entry): as the sequence (O60760 whole entry, looked up) above

As for `Cn1cccc1C(=O)N1CCN(C(=O)Nc2ccc(N3CCC(C(=O)N4CCN(c5ccc6c(c5)C(=O)N(C5CCC(=O)NC5=O)C6=O)CC4)CC3)cc2)CC1` (configuration not stated), in test [1], the result was Active. For the same compound, in test [2], the DC50 came to 0.0238 nM. Also, the IC50 in test [3] amounted to 124 nM.

For the compound `O=C1CCC(N2C(=O)c3cccc(N4CCN(C(=O)C5CCN(c6ccc(NC(=O)c7cnc(Oc8ccccc8)nc7)cc6)CC5)CC4)c3C2=O)C(=O)N1` (configuration not stated), in test [1], the result was Active. Moreover, in test [2], the DC50 was determined as 0.0187 nM. The IC50 in test [3] was 116 nM.

`O=C(Nc1ccc(N2CCC(C(=O)N3CCOCC3)CC2)cc1)c1cnc(Oc2ccccc2)nc1`: in test [4], the inhibition entry is “Active”. Also, the IC50 in test [3] was 211 nM.

On to `Cn1cccc1C(=O)N1CCN(C(=O)Nc2ccc(N3CCC(C(=O)N4CCN(c5cccc6c5C(=O)N(C5CCC(=O)NC5=O)C6=O)CC4)CC3)cc2)CC1` (configuration not stated), for which, in test [1], the result was Active. Also, the DC50 in test [2] came out at 0.0714 nM. Besides, the IC50 in test [3] turned out to be 78.1 nM.

With `O=C1CCC(N2C(=O)c3ccc(N4CCN(C(=O)C5CCN(c6ccc(NC(=O)c7cnc(Oc8ccccc8)nc7)cc6)CC5)CC4)cc3C2=O)C(=O)N1` (configuration not stated), the outcome in test [1] and in test [5] was Active. In addition, the DC50 in test [2] amounted to 0.0276 nM. Moreover, in test [3], the IC50 is 196 nM.

On to `Cn1cccc1C(=O)N1CCN(C(=O)Nc2ccc(N3CCC(C(=O)N4CCOCC4)CC3)cc2)CC1`, for which the inhibition result in test [4] was “Active”. Further, the IC50 in test [3] was determined as 134 nM.
